Bioassay records: PubChem, several laboratories
ABCG2 block: inhibitors of human ABCG2 transporter, ABCB1 counter-screen; IgMXP3 cells, JC-1 efflux, flow cytometry; inhibition, % at 6.6 µM; actives 0.1% (n = 190,000); AID 1325;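 active = inhibition above 80%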
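Read-out basis: Efflux inhibition in percent versus controls | Test system: ABCG2 IgMXP3 and barcoded ABCB1 CCRF-Adr cell mix | Quantity: 3 million cells/mL in well | Schedule: 10 min at 25 °C | Control set: Nicardipine as high control, DMSO as low control | Reagent: JC-1 as fluorescent efflux pump substrate | Signal: Flow cytometry of retained JC-1 fluorescence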
ABCB1 inh: blocks JC-1 efflux by human ABCB1 transporter. actives 0.067% (n = 190,000). P08183. inhibition, % at 6.6 µM. CCRF-Adr cells, flow cytometry; in the data active = inhibition above about 40%;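 note: higher value means more JC-1 retained so stronger ABCB1 efflux block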
Target sequence (P08183 whole entry, looked up): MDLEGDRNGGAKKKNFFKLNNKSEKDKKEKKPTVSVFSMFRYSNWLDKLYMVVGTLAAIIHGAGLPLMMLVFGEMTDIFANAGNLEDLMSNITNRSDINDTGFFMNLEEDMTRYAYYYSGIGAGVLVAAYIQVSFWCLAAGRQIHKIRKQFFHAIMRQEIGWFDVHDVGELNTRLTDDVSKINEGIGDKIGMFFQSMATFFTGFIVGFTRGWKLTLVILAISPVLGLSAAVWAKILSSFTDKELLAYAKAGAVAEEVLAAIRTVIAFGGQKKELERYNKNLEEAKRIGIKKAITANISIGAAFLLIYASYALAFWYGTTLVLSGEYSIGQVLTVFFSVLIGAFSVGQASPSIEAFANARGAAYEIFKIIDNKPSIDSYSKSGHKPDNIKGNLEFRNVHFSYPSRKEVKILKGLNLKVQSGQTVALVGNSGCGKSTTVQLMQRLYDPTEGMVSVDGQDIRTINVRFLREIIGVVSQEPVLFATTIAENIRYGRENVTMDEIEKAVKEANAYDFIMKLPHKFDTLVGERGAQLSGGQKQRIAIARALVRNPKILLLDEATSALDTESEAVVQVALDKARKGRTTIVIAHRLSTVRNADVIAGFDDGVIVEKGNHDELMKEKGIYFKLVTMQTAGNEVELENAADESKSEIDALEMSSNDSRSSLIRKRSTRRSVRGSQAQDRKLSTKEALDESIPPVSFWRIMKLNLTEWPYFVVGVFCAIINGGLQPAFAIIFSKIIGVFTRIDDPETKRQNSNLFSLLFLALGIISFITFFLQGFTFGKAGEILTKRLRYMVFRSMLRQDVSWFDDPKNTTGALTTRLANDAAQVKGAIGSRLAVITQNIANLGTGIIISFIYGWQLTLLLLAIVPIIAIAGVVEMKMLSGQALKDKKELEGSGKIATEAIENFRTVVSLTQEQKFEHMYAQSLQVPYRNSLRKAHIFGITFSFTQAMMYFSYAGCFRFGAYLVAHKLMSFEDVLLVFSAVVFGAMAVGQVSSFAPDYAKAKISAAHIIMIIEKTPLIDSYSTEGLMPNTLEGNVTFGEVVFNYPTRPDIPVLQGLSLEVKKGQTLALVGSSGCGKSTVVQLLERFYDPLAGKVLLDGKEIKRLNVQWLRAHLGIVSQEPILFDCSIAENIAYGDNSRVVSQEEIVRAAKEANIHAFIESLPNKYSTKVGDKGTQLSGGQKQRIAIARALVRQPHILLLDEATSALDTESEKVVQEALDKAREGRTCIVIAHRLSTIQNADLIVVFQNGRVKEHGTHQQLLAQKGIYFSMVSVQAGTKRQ
RAM network inh: inhibitors of the yeast RAM network | S. cerevisiae dse1pr::URA3 reporter, 5-FOA growth OD615, 2 d; analog-sensitive cbk1-as2 kinase mutant strain | inhibition, % at 50 µM | actives 1.8% (n = 190,000);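 active = inhibition above a set limit, 3 SD over mean compound inhibition, cut at about 8.4% in these data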;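 note: inhibition rescues growth on 5-FOA so higher OD means more RAM inhibition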
WT yeast gro inh: growth inhibition of WT yeast, mitochondrial fusion screen | mitochondrial fusion phenotypic screen, WT strain | inhibition, % at 10 µM | actives 2.1% (n = 190,000) | AID 1362; in the data active = inhibition above about 58%; tested in S. cerevisiae
L major viab: Leishmania major promastigote growth inhibition; inhibition, % at 10 µM; actives 9% (n = 200,000); Leishmania major promastigotes, resazurin fluorescence viability; in the data active = inhibition above about 50%;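 note: promastigotes grown with compound for 44 hours at 28 °C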
Each line names hits and unclear results; the compound was inactive in the other large screens. Compounds with a hit are over-represented: about 12% of the library has one in this group of screens.

CC1=C(C)CC2(SC1)C(=O)N(c1ccccc1)N=C2N (stereo not given)	none
COc1ccc(C(CC(=O)Nc2ccccc2OC)n2cccc2)cc1 (stereo not given)	L major viab 54.4
Oc1ccc(C(=S)N2CCCCC2)cc1	none
CSc1nc2ccc(NC(=O)c3cc4ccccc4o3)cc2s1	none
Cc1ccc2nc3c(cc(C#N)c(=N)n3Cc3cccnc3)c(=O)n2c1	none
O=C(NCCCN1CCOCC1)C(=O)NCc1ccco1	none
CCOC(=O)c1c(C)[nH]c(C(=O)COC(=O)/C=C/c2ccc(O)c(OC)c2)c1C	L major viab 99
CCOc1ccc(C(C)=O)cc1CSc1nnnn1-c1ccc(O)cc1	L major viab 59.8
COc1ccc(C2CC(c3ccccc3Cl)Nc3ncnn32)cc1OC (stereo not given)	L major viab 76.0
Nc1ncnc(Sc2ncccn2)c1[N+](=O)[O-]	L major viab 59
COC(=O)c1ccc(C(=O)OC)c(NC(=O)COC(=O)C2CC2C)c1 (stereo not given)	L major viab 76 (no result: WT yeast gro inh)
COc1ccc(OCC(O)CNCc2ccco2)cc1 (stereo not given)	WT yeast gro inh 72
CSc1cnc2c(=O)n(C)c(=O)[nH]c2n1	none
Cc1ccc(-c2ccc(C(=O)Nc3ccccc3)o2)c2ccccc12	none
O=C(c1ccncc1)N1CCN(c2cccc(C(F)(F)F)c2)CC1	none
O=C1c2ccccc2C(Nc2ccc(Cl)cn2)N1Cc1ccccc1 (stereo not given)	WT yeast gro inh 71
CCOc1ccc(OCCCCN(C)C)cc1	none
C[C@H](NC(N)=O)C(=O)OCC(=O)NCc1cccs1	none
Cc1cnc(C)c(N2CCN(Cc3nc(-c4ccccc4)no3)CC2)n1	none
COc1cc2c(cc1NC(=O)Nc1ccccc1)oc1ccccc12	WT yeast gro inh 69
COc1ccc(C(=O)NCC(=O)OCc2ccc([N+](=O)[O-])cc2)cc1	none
COC(=O)c1ccccc1NC(=O)c1ccc(COc2cccc3ccccc23)o1	none
Cc1nc(N)sc1N=Nc1ccc(Br)cc1	WT yeast gro inh 66
COCC1CCN(Cc2nc(-c3ccc(OC)cc3)no2)CC1	none
S=C(c1ccc(N2CCOCC2)cc1)N1CCCCC1	L major viab 81
CON(c1nc(N(C)C)nc(N(C)C)n1)S(=O)(=O)c1ccccc1Cl	L major viab 64.6 (no result: WT yeast gro inh)
COc1cccc(Cn2c(NCc3cccnc3)nc3c2c(=O)n(C)c(=O)n3C)c1	none
CCOc1ccccc1Nc1nc(-c2sc(NC(=O)c3ccccc3)nc2C)cs1	L major viab 100
Cc1ccc(CNC(=O)c2ccccc2NC(=O)CSc2nnnn2C)cc1	none
O=C(CNC(=O)c1cccc(F)c1)N/N=C/c1cccc([N+](=O)[O-])c1	L major viab 80.9
CCc1ccc2c(c1)cc(CN(C(=S)Nc1cccc(C)c1)C1CC1)c1nnnn12	none
Cc1c(C(=O)NCc2cccnc2)sc2nc(-c3ccccc3)cn12	none (no result: ABCG2 block, ABCB1 inh, RAM network inh, L major viab)
Cn1c2c(c(=O)n(C)c1=O)C(c1ccc(Cl)cc1)C(C#N)=C(N)O2 (stereo not given)	none
COc1cc(OC)cc(C(=O)N[C@H](C(=O)OCC(=O)Nc2ccc(OC)c(OC)c2)C(C)C)c1	none
CC1(C)C2CC=C(/C=N/NC(=O)c3ccccc3O)C1C2 (stereo not given)	none
CCCCCC(=O)N/N=C/c1ccco1	L major viab 78
CSc1cccc(NC(=O)CSc2ccc(C)cc2)c1	none
CCN(CC(=O)NC)S(=O)(=O)c1ccc(Br)cc1	none
Cc1cc(Cl)c(OCCCCNC(C)(C)C)c(Br)c1	L major viab 98
COC(=O)C(NNc1ccccc1C)(NC(=O)c1ccc(F)cc1)C(F)(F)F (stereo not given)	none
O=C(CN1C(=O)COc2ccccc21)NCCN1CCC(Cc2ccccc2)CC1	L major viab 67
CCn1c(CCCOc2ccc(Cl)cc2Cl)nnc1SCC(=O)Nc1cc(F)ccc1C	WT yeast gro inh 79
CCN(CC)S(=O)(=O)c1cccc(-c2n[nH]c(=S)n2Cc2ccccc2)c1	L major viab 100
CC(NC(=O)Nc1ccc([N+](=O)[O-])cc1)C(c1cccs1)N1CCCC1 (stereo not given)	none
C#CC[N+]1(CC#Cc2ccc(C)cc2)CCCCC1	none
COc1ccc(Cl)cc1NC(=O)CCNC(=O)OCc1ccccc1	none
CS(=O)(=O)N1CCCC(C(=O)NCCN2CCC(Cc3ccccc3)CC2)C1 (stereo not given)	L major viab 88.8
Nc1ccc(Sc2ccccc2CC(=O)O)cc1	none
COc1cc2c(cc1NC(=O)COC(=O)C(CCSC)NC(=O)c1ccccc1Cl)oc1ccccc12 (stereo not given)	L major viab 67
COc1ccc(N2CCN(c3oc(COc4ccccc4)nc3C#N)CC2)cc1	RAM network inh 10
OCC1(Cc2ccccc2)CCCN(Cc2cnn(-c3ccccc3)c2)C1 (stereo not given)	L major viab 89
CN1CCN(C(=S)NC(=O)c2ccc(Cl)cc2)CC1	none
O=C(CCN1CCN(Cc2ccccc2)CC1)Nc1ccc(OCc2ccccc2)cc1	none
CN(CC(=O)Nc1ccc(S(=O)(=O)N2CCCC2)cc1)Cc1ccc(Cl)cc1Cl	L major viab 86
O=C(NCc1ccccc1)C1CCN(S(=O)(=O)c2ccc(Cl)cc2)CC1	none
COc1cc(/C=C2/C(=O)NN(c3ccc(Cl)cc3)C2=O)ccc1OC(=O)c1ccco1	L major viab 51.8
CCOC(=O)CSc1nc2ccccc2c(=O)n1CC(C)C	none
CCC(C)c1ccc(OCC(=O)Nc2ccc3[nH]c(=O)[nH]c3c2)cc1 (stereo not given)	none
COc1ccccc1CCNCc1ccc(OC)c(OCc2ccccc2)c1	L major viab 100.3
COc1cc(CNCCc2c[nH]c3ccccc23)ccc1OCc1ccccc1F	L major viab 98
Clc1ccc(-c2nc(NCCN3CCOCC3)c3ccccc3n2)cc1	L major viab 61.9
CC(C)(C)Nc1nc(OCC#N)nc(N2CCCCC2)n1	none
Cn1c(=O)[nH]c(=O)c2c1nc(Br)n2C/C=N/Nc1ccccc1	L major viab 65.2
O=C1c2ccccc2C(=O)N1Cc1cc(-c2ccc(Cl)cc2)no1	none (no result: ABCG2 block, ABCB1 inh, RAM network inh, WT yeast gro inh)
CN(C(=O)COC(=O)c1ccccc1SCC(=O)NC1CCCCCCC1)C1CCS(=O)(=O)C1 (stereo not given)	none
